AHR activator: activators of human aryl hydrocarbon receptor; 2.5% of 320,000 active; P35869; AHR-responsive luciferase reporter cells, luminescence; activation, % at 5 µM; AID 2796; in the data active = activation above about 47%;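 also: 0% = vehicle wells and 100% = reference agonist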
JMJD2C inh: human JMJD2C demethylase inhibition. Q9H3R0. GST-JMJD2C(1-420) H3K9me3 demethylation, DELFIA europium. inhibition, % at 2.35 µM. 0.069% of 330,000 active;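 active = more than half of a compound's replicate wells show inhibition beyond 50%, single wells judged on their own value; inconclusive = some, but no more than half, of replicates pass 50% inhibition; inactive = no replicate passes 50% inhibition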;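 also: signal counts dimethyl H3K9 product captured on neutravidin plate; 0% = median of DMSO wells and 100% = 0.3 times that DMSO median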
SR-BI uptake up: SR-BI HDL lipid transfer activation. activation, % at 12.5 µM. 0.096% of 320,000 active. CHO ldlA[mSR-BI] cells, DiI-HDL uptake fluorescence, 3 h; 100 = double the neutral-control signal;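 active = mean replicate activation of at least 60% and every replicate at or above 60%; inconclusive = mean or all-replicate condition met, but not both; inactive = mean below 60% and not all replicates reaching 60%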;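 also: 0% = median plate neutral-control signal and 100% = twice that signal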
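material = CHO ldlA[mSR-BI] cells | medium = Ham's F12 with 0.5% BSA, HEPES 25 mM, pH 7.4 | reagent = fluorescent DiI-HDL, 10 µg/mL final | compound dosing = single-point compound dose | incubation = 3 h, 37 °C | measured by = bottom-read fluorescence, 550/595 nm | measure = HDL uptake via cellular fluorescence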
FXN GAA850 act: increases GAA850 frataxin promoter reporter activity; HEK293 lucGAA850 FXN promoter luciferase reporter, 24 h; percent of 10 µM SAHA response; activation, % at 6 µM; 0.56% of 360,000 active;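 active = activation above the average of all compounds screened plus 3 SD, cutoff fixed separately per campaign, cut at about 7.5% in these data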;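 also: 0% = DMSO wells and 100% = 10 µM SAHA wells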
SR-BI HDL uptake: blocks mouse SR-BI lipid uptake from DiI-HDL; inhibition, % at 12.5 µM; Q61009; AID 488896; ldlA[mSR-BI] CHO cells, DiI-HDL uptake fluorescence, 3 h; 0.96% of 320,000 active;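 active = mean replicate inhibition of at least 70% and a set share of replicates each scoring 70 or more; inconclusive = meets just one of the two criteria; inactive = fails both criteria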;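 also: 0% = median of neutral control wells and 100% = median of positive control wells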
GAA30 counter: GAA30 FXN promoter activation counter-screen; HEK293 lucGAA30 FXN promoter luciferase, 24 h; DMSO = 0%, 5 µM ipriflavone = 100%; 66% of 1,900 active; activation, % at 6 µM; shares compounds with FXN GAA850 act;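 active = mean activation above the mean of solvent-only control wells plus 3 SD, cut at about 22% in these data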;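 also: counterscreen of GAA850 promoter hits where activity marks nonselective or luminescence artifacts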
FXN GAA850 conf: GAA850 FXN promoter activation confirmation | HEK293 lucGAA850 FXN promoter luciferase reporter, 24 h; 100% = activation by SAHA | 86% of 1,900 active | activation, % at 6 µM | shares compounds with FXN GAA850 act;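 active = mean activation above a set limit taken from the primary screen, cut at about 8% in these data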;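 also: 0% = DMSO wells and 100% = 10 µM SAHA wells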
The depositor's hits bear a star; i = inactive; ? = inconclusive; · = no result shown. Rows were chosen to be rich in hits. Some 3.7% of all compounds tested hit in one or more screens of this group.

SMILES | AHR activator | JMJD2C inh | SR-BI uptake up | FXN GAA850 act | SR-BI HDL uptake | GAA30 counter | FXN GAA850 conf
CCOC(=O)CC(=O)CSc1nnc2sc3ccccc3n12 | 25.8 | -0.6 | 17.2 | 1.5 | -17.2 | · | ·
OCC1OC(n2cnc3c(NC4CCCCC4)ncnc32)C(O)C1O (stereo not given) | 0.9 | -1.3 | 19.7 | 9.6* | -19.7 | 37.1* | 16.7*
COc1ccc(OC)c(C2C(C(C)=O)=C(C)Nc3ncnn32)c1 (stereo not given) | 3.4 | 21.1 | 24.3 | 0.8 | -24.2 | · | ·
FC(F)Oc1ccccc1/C=N/n1cnc2ccccc21 | 49.1* | -63.1 | -20.3 | 8.0* | 20.3 | 95.5* | 28.6*
CN(C(=O)c1nn(C)c2c1CSc1ccccc1-2)c1ccccc1Cl | 21.1 | -0.3 | -6.3 | 0.0 | 6.3 | · | ·
Cn1cnc(S(=O)(=O)N2CCN(c3ccc(F)cc3)CC2)c1 | -1.1 | 4.4 | · | 0.1 | · | · | ·
Cc1cc(C(=O)COC(=O)c2nccnc2N)c(C)n1C | -3.1 | 19.8 | 7.2 | 9.1* | -7.2 | 104.0* | 31.7*
CCN(C[C@H]1N[C@@](CC)(C(=O)OC)[C@H]2C(=O)N(Cc3ccccc3)C(=O)[C@@H]12)C(=O)Nc1ccc(C(F)(F)F)cc1 | 1.6 | 3.7 | -24.1 | 8.4* | 24.1 | 27.4* | 14.0*
Cc1occc1C(=O)N/N=C/c1ccc2c(c1)OCO2 | 40.0 | 2.8 | · | 0.8 | · | · | ·
Cc1nc(NC2=NCN(Cc3cccnc3)CN2)nc2ccccc12 | · | · | 1.7 | 0.1 | -1.7 | · | ·
CC[C@@]1(C(=O)OC)N[C@H](CN(C)C(C)=O)[C@@H]2C(=O)N(Cc3ccccc3)C(=O)[C@@H]21 | -1.4 | · | -9.6 | 1.4 | 9.6 | · | ·
N/C(=N\OC(=O)c1cccs1)c1cccc(Br)c1 | 20.2 | -2.6 | · | 8.0* | · | 56.8* | 7.5
CC(C)(C)c1csc(N/N=C/c2cccnc2)n1 | 28.2 | -12.5 | -25.4 | 7.9* | 25.4 | 91.5* | 37.0*
COc1ccc(NC(=S)Nc2ccccn2)cc1 | 33.1 | 40.7 | -5.3 | 8.3* | 5.3 | 108.5* | 31.7*
Cc1ccc(C)c(-n2cc(CNCCCn3cccn3)c(-c3ccccc3)n2)c1 | 7.5 | 5.0 | · | 10.8* | · | 10.6 | 7.5
Cc1ccc(/C=N\Nc2cn[nH]c(=O)c2Cl)cc1 | 2.1 | -11.9 | 14.2 | 11.3* | -14.2 | 104.5* | 31.8*
COc1cc(C(CC(=O)Nc2ncccc2C)N2Cc3ccccc3C2=O)cc(OC)c1OC (stereo not given) | 3.7 | -7.7 | 29.1 | -0.8 | -29.1 | · | ·
CC1=CN2C(=N)/C(=C/c3ccc([N+](=O)[O-])o3)C(=O)N=C2S1 | 6.2 | 13.3 | -5.7 | 12.4* | 5.7 | -55.0 | -16.8
O=S(=O)(NCCO)c1cccc2cccnc12 | 4.2 | -5.5 | 2.3 | 14.3* | -2.3 | 20.1 | 5.2
C=C1CCN([C@@H](Cc2ccccc2)C(=O)Nc2ccc(OC)cc2)S(=O)(=O)c2ccccc21 | 3.1 | 34.5 | -5.9 | 11.9* | 5.9 | 28.9* | 13.1*
CC(C)(C)OC(=O)N1CCC2(CC1)C(C#N)=C(N)OC1=C2C(=O)CCC1 | 1.9 | -3.9 | -2.2 | -2.5 | 2.2 | · | ·
CCOc1ccc(NC(=O)COC(=O)c2c[nH]c3ccccc23)cc1 | · | · | · | -0.1 | · | · | ·
Fc1ccc(-c2ccc(Nc3cccc(F)c3)nn2)cc1 | -6.1 | -5.0 | 4.3 | 8.3* | -4.3 | 93.3* | 30.8*
CC(=O)c1ccc(NC(=S)NC(=O)c2c(Cl)c(C)nn2C)cc1 | 11.6 | -0.2 | 10.2 | 8.8* | -10.2 | 23.2* | 7.0
O=C1CCC/C(=N\NC(=O)c2ccc(CSc3cccc4cccnc34)cc2)C1 | 4.6 | 3.2 | -24.9 | 0.4 | 24.9 | · | ·
COc1ccc(C2NC(=O)c3ccccc3O2)cc1 (stereo not given) | 1.2 | 1.7 | 22.5 | 1.9 | -22.5 | · | ·
CC(=O)N1CC(=O)N=C1SCC(=O)Nc1nc(C)c(-c2ccccc2)s1 | 10.9 | -2.5 | · | 8.0* | · | 44.1* | 22.5*
COc1cc(OC)c(OC)cc1C=Cc1ccc2ccccc2n1 | · | · | · | 8.9* | · | 66.9* | 29.7*
CC(C)(Oc1ccc(Cl)cc1)C(=O)NCc1n[nH]c(=O)c2ccccc12 | 15.5 | 3.3 | -3.4 | -0.1 | 3.4 | · | ·
